# Source: PubChem BioAssay
# This is a sample that favours compounds with a hit; in the whole collection about 2.5% have one here.
# SENP7 block – blocks the human protease SENP7; inhibition, % at 5 µM; recombinant SENP7, Z-RLRGG-aminoluciferin luminescence, 40 min; 1.5% of 330,000 active; Q9BQF6;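 active means inhibition above about 50% at the single test dose, limit read from the data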;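 further: plate controls were DMSO with enzyme for no effect and no enzyme buffer wells for full effect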
# SENP8 block-1 – SENP8 protease inhibition; Q96LD8; purified SENP8, Z-RLRGG-aminoluciferin cleavage, luminescence; inhibition, % at 10 µM; 1.2% of 330,000 active; AID 2540; in the data active means inhibition above about 50%
# SENP8 block-2 – SENP8 (human) protease inhibition; Q96LD8; recombinant SENP8, Nedd8 substrate fluorescence; inhibition, % at 20 µM; 0.64% of 360,000 active; AID 602440; in the data active means inhibition mostly above about 40%, no sharp cut-off; inactive means mostly below about 27%
# SENP6 block – SENP6 protease inhibition. Recombinant SENP6 catalytic domain, aminoluciferin luminescence. AID 2599. Q9GZR1. 1.8% of 330,000 active. inhibition, % at 10 µM;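 active means inhibition above about 50% at the single tested dose, limit read from the data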;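 further: plate controls were DMSO wells with enzyme for no effect and DMSO wells lacking enzyme for full effect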
# Target sequence (Q9GZR1 628-1112 limits assumed): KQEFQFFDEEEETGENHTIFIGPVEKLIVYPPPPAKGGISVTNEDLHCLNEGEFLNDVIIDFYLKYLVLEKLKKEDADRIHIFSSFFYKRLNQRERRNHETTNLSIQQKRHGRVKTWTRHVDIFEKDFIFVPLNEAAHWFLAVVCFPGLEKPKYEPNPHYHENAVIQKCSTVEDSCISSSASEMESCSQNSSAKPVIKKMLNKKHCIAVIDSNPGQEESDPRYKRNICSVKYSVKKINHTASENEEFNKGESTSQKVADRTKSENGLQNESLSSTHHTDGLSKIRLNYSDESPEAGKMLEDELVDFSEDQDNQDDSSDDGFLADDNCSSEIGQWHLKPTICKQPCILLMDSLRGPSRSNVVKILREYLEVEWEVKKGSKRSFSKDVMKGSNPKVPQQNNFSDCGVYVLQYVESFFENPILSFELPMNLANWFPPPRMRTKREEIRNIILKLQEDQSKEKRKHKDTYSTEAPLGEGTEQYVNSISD
# SENP1 FRET inh – SENP1 (human) catalytic domain inhibition; Q9P0U3; recombinant SENP1 catalytic domain, CyPet-SUMO1-YPet FRET cleavage; inhibition, % at 10 µM; 0.21% of 360,000 active;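 active means inhibition at least 30% at 10 µM, raw YFP signal under a set limit, fluorescence ratio 0.5 to 1.5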;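 further: 0% = enzyme with DMSO and 100% = no enzyme wells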
#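 system = hSENP1 catalytic domain, recombinant | reagent = SFCypet-SUMO1-SFYpet substrate at 25 nM | doses = one dose per compound, 10 µM, 0.5% DMSO | incubation = enzyme reaction for 50 min at room temperature, dark | measured by = FRET, CFP and YFP emission | controls = no-enzyme low, enzyme-DMSO high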
# SENP1 inh conf – confirmation of human SENP1 SUMO protease inhibitors; shares compounds with SENP1 FRET inh; 34% of 520 active; recombinant SENP1, CyPet-SUMO1-YPet FRET cleavage; inhibition, % at 10 µM; in the data active means inhibition mostly above about 35%, no sharp cut-off; inactive means mostly below about 32%;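 further: 0% = enzyme with DMSO and 100% = no enzyme control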
# SENP1 kin conf – confirmation of human SENP1 SUMO protease inhibitors, kinetic; recombinant SENP1, CyPet-SUMO1-YPet FRET kinetic cleavage; shares compounds with SENP1 FRET inh; AID 651690; inhibition, % at 10 µM; 26% of 520 active; in the data active means inhibition mostly above about 32%, no sharp cut-off; inactive means mostly below about 29%;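 further: 0% = DMSO with enzyme and 100% = no enzyme substrate only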
# An asterisk follows results filed as active; i = inactive; x = no result given.
SMILES,SENP7 block,SENP8 block-1,SENP8 block-2,SENP6 block,SENP1 FRET inh,SENP1 inh conf,SENP1 kin conf
CCOC(=O)Nc1cccc(Nc2ccccc2)c1,-4,-3,1,-13,-3,x,x
CCCOC1(NC(=O)c2ccccc2)C(C)=CC(=O)C=C1C,7,1,14,-13,2,x,x
C=CCn1c(SCc2csc(-c3ccc(Cl)cc3)n2)nnc1-c1ccccc1OC,-15,-10,15,-12,-1,x,x
Cn1c(=O)oc2cc(S(=O)(=O)NCc3ccc(C(=O)O)cc3)ccc21,2,-2,2,-13,28*,17,2
CSc1nc2nccc(-c3ccc(Oc4ccccc4)cc3)n2n1,-5,-10,i,-24,0,x,x
O=C(Nc1ccc(NC(=O)c2ccc(Cl)cc2Cl)cc1)c1ccc2c(c1)OCO2,-7,-1,-64,-11,-1,x,x
O=C1NC[C@H](Cc2ccc(O)cc2)N(C[C@@H]2CCCN2C[C@H](Cc2ccccc2)N2C[C@H](Cc3ccc(O)cc3)N(CC3CCCCCC3)C(=O)C2=O)C1=O,x,x,14,x,1,x,x
COc1cccc(C2C3=C(N=c4s/c(=C\c5cccc(O)c5)c(=O)n42)c2ccccc2CC3)c1OC (centres undefined),-7,-6,-2,-22,50*,26,17
CCSc1ncc(Cl)c(C(=O)Nc2sc3c(c2C(=O)NCc2cccnc2)CCCC3)n1,1,1,16,-16,41*,62*,44*
CC1(C)CC(=O)C(N=Nc2ccc(-c3ccccc3)cc2)=C(O)C1,18,-4,28,-3,63*,17,5
CC(C)(C)OC(=O)N/N=C/c1ccc(N2CCOCC2)s1,10,-3,-184,3,44*,64*,43*
COc1ccc(CNC(=O)c2coc(=O)c3ccccc23)c(OC)c1,-13,-8,7,-24,1,x,x
Cc1noc(C)c1C(=O)OCC(=O)Nc1ccccc1SCC#N,-2,-18,6,-7,44*,17,14
Cc1ccc(NC(=O)C2CCN(S(=O)(=O)c3ccc(C(C)(C)C)cc3)CC2)cc1S(=O)(=O)N1CCOCC1,x,x,-2,x,3,x,x
O=C(N/N=C/c1cc(Br)c(Br)o1)c1cccnc1,6,9,31,16,35*,7,3
COc1cc(C(=O)N(C)CCOc2ccc(C)cc2)ccc1OC1CCN(C(C)=O)CC1,-7,5,11,-6,1,x,x
COc1cccc(CNCc2ccc(SC)cc2)c1OC,3,1,12,-10,3,x,x
C=CCn1c(SC(C)CC)nc(O)cc1=O (centres undefined),-1,-6,23,-10,1,x,x
O=C(NNc1cccc(Cl)n1)Nc1ccc(F)cc1,5,-8,3,0,1,x,x
CCc1cccc(C)c1NC(=O)C1CC(=O)N(C2CCCC2)C1 (centres undefined),4,3,8,0,1,x,x
CC(C)(C)C#CC(CCc1ccccc1)OS(N)(=O)=O (centres undefined),-14,-23,x,-6,x,x,x
O=C(Nc1nnc(-c2ccc(Cl)cc2)o1)C1CCCCC1,-6,6,-75,3,-1,x,x
CCN1/C(=C\C=C2\C(=O)N(c3ccccc3)C(=S)N2C)Sc2ccccc21,x,x,20,x,35*,-3,0
COc1cccc(CNC(=O)C2CSC3(C)CCC(=O)N23)c1 (centres undefined),-3,11,-6,9,38*,-3,0
CC(=O)NC(CC(=O)N(Cc1ccccc1)c1cccc(C)c1)c1ccccc1 (centres undefined),-2,-3,6,-14,1,x,x
SMILES,SENP7 block,SENP8 block-1,SENP8 block-2,SENP6 block,SENP1 FRET inh,SENP1 inh conf,SENP1 kin conf
COC(=O)c1ccc(CSc2nc3ccccc3[nH]2)o1,11,6,7,11,-2,x,x
Cc1ccc(C)c(NC(=O)COC(=O)c2ccc3ccccc3n2)c1,-12,-21,-6,-6,38*,22,18
CC(C)Oc1ccc(CN2CCC2(C)C(=O)NCc2cccc3ccccc23)cc1 (centres undefined),x,x,-7,x,-1,x,x
N#CCSc1ccccc1NC(=O)COC(=O)CCNC(=O)c1ccc([N+](=O)[O-])cc1,3,1,0,-13,32*,8,6
C=C1[C@@H](O)[C@H](Cc2ccccc2)N(Cc2ccccc2Br)S1(=O)=O,x,x,6,x,-5,x,x
COc1cc(O)c(C=Nc2ccccc2NS(=O)(=O)c2ccc(C)cc2)c(OC)c1,x,x,12,x,51*,74*,67*
c1ccc(-c2c3ccccc3nc3[nH]c4ccccc4c23)cc1,8,-8,-472,-3,-119,x,x
O=[N+]([O-])c1ccc(Oc2cccc3cccnc23)c([N+](=O)[O-])c1,-2,-8,24,-10,76*,25,16
COc1ccc(-c2ccccc2C2=CC(=O)CC(C)(C)C2=O)cc1,x,x,34,x,33*,-2,1
Cc1ccc(-n2nc(C)c3cc(C(=O)O)sc32)cc1,-3,-7,20,-25,0,x,x
